Test results as given in ChEMBL document CHEMBL2046289, “Novel 2-(2-(benzylthio)-1H-benzo[d]imidazol-1-yl)acetic acids: discovery and hit-to-lead evolution of a selective CRTh2 receptor antagonist chemotype” (Bioorg Med Chem Lett, 2012).
pIC50: −log10 of the molar value. ≈ marks a conversion by molar mass, not a printed value.

Columns and labels:
[1] = target: T1, Prostaglandin D2 receptor 2 (Homo sapiens, UniProt Q9Y5Y4); experiment: Displacement of [3H]-PGD2 from human CRTh2 receptor expressed in HEK293 cells; assay type: cell-based
T1 sequence (Q9Y5Y4 whole entry): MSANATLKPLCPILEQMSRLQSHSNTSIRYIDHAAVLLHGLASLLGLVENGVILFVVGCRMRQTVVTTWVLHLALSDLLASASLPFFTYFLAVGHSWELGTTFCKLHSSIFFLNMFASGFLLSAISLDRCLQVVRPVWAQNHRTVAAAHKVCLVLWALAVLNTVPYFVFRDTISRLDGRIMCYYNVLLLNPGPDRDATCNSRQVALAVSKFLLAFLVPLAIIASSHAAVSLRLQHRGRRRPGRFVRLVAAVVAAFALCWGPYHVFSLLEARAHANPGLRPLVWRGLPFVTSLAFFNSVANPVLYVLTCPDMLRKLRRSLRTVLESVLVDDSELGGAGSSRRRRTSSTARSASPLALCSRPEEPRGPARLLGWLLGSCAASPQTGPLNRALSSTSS

[2] = target: T1, Prostaglandin D2 receptor 2; experiment: Antagonist activity at human CRTh2 receptor expressed in HEK293 cells assessed as inhibition of PGD2-induced calcium flux by FLIPR assay; assay type: functional, cell-based
[3] = target: T1, Prostaglandin D2 receptor 2; experiment: Displacement of [3H]-PGD2 from human CRTh2 receptor expressed in HEK293 cells in presence of 0.5% human serum albumin; assay type: cell-based
[4] = target: T2, Prostaglandin D2 receptor (Homo sapiens, UniProt Q13258); experiment: Displacement of [3H]-PGD2 from human DP1 receptor expressed in CHO cells; assay type: cell-based
T2 sequence (Q13258 whole entry): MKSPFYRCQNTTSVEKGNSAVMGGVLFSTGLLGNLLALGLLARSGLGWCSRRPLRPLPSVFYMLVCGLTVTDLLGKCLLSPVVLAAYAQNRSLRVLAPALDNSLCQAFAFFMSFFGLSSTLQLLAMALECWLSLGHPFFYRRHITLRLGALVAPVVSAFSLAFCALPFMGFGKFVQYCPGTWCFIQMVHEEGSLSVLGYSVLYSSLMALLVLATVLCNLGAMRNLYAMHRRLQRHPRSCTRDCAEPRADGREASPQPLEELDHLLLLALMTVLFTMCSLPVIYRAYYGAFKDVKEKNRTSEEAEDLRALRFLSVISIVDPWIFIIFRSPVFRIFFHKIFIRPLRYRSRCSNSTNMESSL

[5] = Lipophilicity, log D of the compound at pH 7.4; assay type: physicochemical; details: buffer
[6] = Solubility of the compound in 0.1 M HCl; assay type: physicochemical; details: buffer
[7] = Solubility of the compound in phosphate buffer at pH 7; assay type: physicochemical
[8] = Solubility of the compound in Tris buffer at pH 9; assay type: physicochemical
[9] = Stability of the compound in simulated gastric fluid assessed as compound remaining after 1 hr; assay type: physicochemical; details: read-out: Stability
Procedure, shortened: (§1)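 Compound incubated in simulated gastric fluid for 1 h or simulated intestinal fluid for 4 h; unchanged parent recovered quantified by LC-MS, expressed as % parent remaining.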

[10] = Stability of the compound in simulated intestinal fluid assessed as compound remaining after 4 hrs; assay type: physicochemical; details: read-out: Stability; procedure, shortened: as §1
[11] = Metabolic stability of the compound in human plasma assessed as compound remaining after 4 hrs; assay type: ADME, cell-free; details: read-out: Stability
[12] = Intrinsic clearance in rat liver microsomes assessed per mg protein; assay type: ADME, Microsome; details: read-out: CLH
[13] = Intrinsic clearance in human liver microsomes assessed per mg protein; assay type: ADME, Microsome; details: read-out: CLH
[14] = Intrinsic clearance in rat hepatocytes assessed per 10^6 cells; assay type: ADME, cell-based, Hepatocyte; details: read-out: CLH
Cytochrome P450 2D6 = Cytochrome P450 2D6 (Homo sapiens, UniProt P10635); experiment: Inhibition of CYP2D6; assay type: ADME
Cytochrome P450 3A4 [15] = target: T3, Cytochrome P450 3A4 (Homo sapiens, UniProt P08684); experiment: Inhibition of CYP3A4 using midazolam as substrate; assay type: ADME
Cytochrome P450 3A4 [16] = target: T3, Cytochrome P450 3A4; experiment: Inhibition of CYP3A4 using testosterone as substrate; assay type: ADME
Cytochrome P450 2C9 = Cytochrome P450 2C9 (Homo sapiens, UniProt P11712); experiment: Inhibition of CYP2C9; assay type: ADME
[17] = Volume of distribution at steady state in Wistar rat at 1 mg/kg, iv and 10 mg/kg, po; assay type: ADME, organism-based; details: in vivo, read-out: Vdss
Procedure, shortened: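 Male Wistar rats, 3 animals per experiment; intravenous dose 1 mg/kg and oral dose 10 mg/kg, each given as a solution.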

T3 sequence (P08684 whole entry): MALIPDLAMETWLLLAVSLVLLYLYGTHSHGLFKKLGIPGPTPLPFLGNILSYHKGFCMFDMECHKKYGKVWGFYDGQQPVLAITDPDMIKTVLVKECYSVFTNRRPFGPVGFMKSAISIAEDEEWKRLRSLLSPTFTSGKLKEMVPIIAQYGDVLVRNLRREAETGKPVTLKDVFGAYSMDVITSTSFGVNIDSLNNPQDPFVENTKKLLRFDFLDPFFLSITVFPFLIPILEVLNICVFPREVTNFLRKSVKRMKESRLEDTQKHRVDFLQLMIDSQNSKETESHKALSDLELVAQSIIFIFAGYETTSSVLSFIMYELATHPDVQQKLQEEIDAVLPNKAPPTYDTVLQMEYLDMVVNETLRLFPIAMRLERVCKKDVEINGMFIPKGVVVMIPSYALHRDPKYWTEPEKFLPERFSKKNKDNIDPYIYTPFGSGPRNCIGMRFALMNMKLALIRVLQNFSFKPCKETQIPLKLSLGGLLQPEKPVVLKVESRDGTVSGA
Sequence of Cytochrome P450 2D6 (P10635 whole entry): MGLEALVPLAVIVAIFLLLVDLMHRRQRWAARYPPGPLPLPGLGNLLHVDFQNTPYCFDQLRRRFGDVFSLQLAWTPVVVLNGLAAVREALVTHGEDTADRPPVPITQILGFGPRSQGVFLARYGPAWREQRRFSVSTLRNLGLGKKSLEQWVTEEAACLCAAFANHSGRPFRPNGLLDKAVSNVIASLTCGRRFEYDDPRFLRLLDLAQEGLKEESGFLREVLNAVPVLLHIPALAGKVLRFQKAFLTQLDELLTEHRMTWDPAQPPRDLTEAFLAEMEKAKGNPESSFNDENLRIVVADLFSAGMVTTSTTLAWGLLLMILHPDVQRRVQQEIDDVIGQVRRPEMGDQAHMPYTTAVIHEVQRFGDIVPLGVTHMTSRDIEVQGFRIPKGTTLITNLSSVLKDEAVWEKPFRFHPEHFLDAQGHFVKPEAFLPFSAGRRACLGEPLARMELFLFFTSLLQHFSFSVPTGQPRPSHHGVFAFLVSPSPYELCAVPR
Sequence of Cytochrome P450 2C9 (P11712 whole entry): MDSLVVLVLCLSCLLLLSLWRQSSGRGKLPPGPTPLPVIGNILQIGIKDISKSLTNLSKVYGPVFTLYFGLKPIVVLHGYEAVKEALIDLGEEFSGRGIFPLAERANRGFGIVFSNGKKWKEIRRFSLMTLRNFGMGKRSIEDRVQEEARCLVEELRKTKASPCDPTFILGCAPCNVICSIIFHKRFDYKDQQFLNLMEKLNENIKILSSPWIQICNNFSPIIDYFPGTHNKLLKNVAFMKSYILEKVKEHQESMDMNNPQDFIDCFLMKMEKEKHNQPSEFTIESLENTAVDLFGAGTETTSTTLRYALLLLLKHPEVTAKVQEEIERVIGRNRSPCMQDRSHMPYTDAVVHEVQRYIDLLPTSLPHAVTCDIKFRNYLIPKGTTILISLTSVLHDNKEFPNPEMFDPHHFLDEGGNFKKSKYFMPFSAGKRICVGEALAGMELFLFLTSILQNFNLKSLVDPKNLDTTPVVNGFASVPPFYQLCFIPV

| Structure (SMILES) | pIC50 [1] | other results |
| --- | --- | --- |
| O=C(O)Cn1c(SCCOc2ccc(Cl)cc2)nc2ccccc21 | 5.82 | pIC50 [2]: 5.18 |
| O=C(O)Cn1c(SCc2ccccc2)nc2ccccc21 | 6.41 | – |
| O=C(O)Cn1c(SCCOc2ccccc2)nc2ccccc21 | 6.23 | – |
| COC(=O)c1cccc(CSc2nc3ccccc3n2CC(=O)O)c1 | 6.35 | – |
| O=C(O)Cn1c(SCCOc2ccc3ccccc3c2)nc2ccccc21 | 5.60 | – |
| O=C(O)Cn1c(SCCOc2cccc3ccccc23)nc2ccccc21 | 5.70 | – |
| O=C(O)Cn1c(SCCCOc2ccccc2)nc2ccccc21 | 6.10 | – |
| O=C(O)Cn1c(SCCCCOc2ccccc2)nc2ccccc21 | 5.85 | – |
| O=C(O)Cn1c(SCCCc2ccccc2)nc2ccccc21 | 6.32 | – |
| O=C(O)Cn1c(SCCCNc2ccccc2)nc2ccccc21 | 5.57 | – |
| O=C(O)Cn1c(SCCNc2ccccc2)nc2ccccc21 | 5.11 | – |
| CCCCCCSc1nc2ccccc2n1CC(=O)O | 5.87 | – |
| CCCCCSc1nc2ccccc2n1CC(=O)O | 5.91 | – |
| CCCCSc1nc2ccccc2n1CC(=O)O | 5.63 | – |
| CCOC(=O)CCSc1nc2ccccc2n1CC(=O)O | 4.94 | – |
| CCOC(=O)CCCSc1nc2ccccc2n1CC(=O)O | 5.36 | – |
| CCOC(=O)CCCCSc1nc2ccccc2n1CC(=O)O | 5.63 | – |
| CCOC(=O)CCCCCSc1nc2ccccc2n1CC(=O)O | 6.00 | – |
| CCNC(=O)CCCCSc1nc2ccccc2n1CC(=O)O | < 5.00 | – |
| O=C(O)Cn1c(SCc2ccc(Cl)cc2)nc2ccccc21 | 6.80 | – |
| O=C(O)Cn1c(SCc2cccc(Cl)c2)nc2ccccc21 | 6.73 | – |
| O=C(O)Cn1c(SCc2ccccc2Cl)nc2ccccc21 | 6.43 | – |

| Structure (SMILES) | pIC50 [1] | other results |
| --- | --- | --- |
| COc1ccc(CSc2nc3ccccc3n2CC(=O)O)cc1 | 6.68 | – |
| COc1cccc(CSc2nc3ccccc3n2CC(=O)O)c1 | 7.14 | – |
| COc1ccccc1CSc1nc2ccccc2n1CC(=O)O | 5.96 | – |
| Cc1ccc(CSc2nc3ccccc3n2CC(=O)O)cc1 | 6.66 | – |
| Cc1cccc(CSc2nc3ccccc3n2CC(=O)O)c1 | 6.98 | – |
| Cc1ccccc1CSc1nc2ccccc2n1CC(=O)O | 6.09 | – |
| O=C(O)Cn1c(SCc2ccc(Br)cc2)nc2ccccc21 | 6.66 | – |
| O=C(O)Cn1c(SCc2cccc(Br)c2)nc2ccccc21 | 6.43 | – |
| O=C(O)Cn1c(SCc2ccccc2Br)nc2ccccc21 | 6.24 | – |
| COC(=O)c1ccc(CSc2nc3ccccc3n2CC(=O)O)cc1 | 4.97 | – |
| COC(=O)c1ccccc1CSc1nc2ccccc2n1CC(=O)O | 6.28 | – |
| O=C(O)Cn1c(SCc2ccc(Cl)c(Cl)c2)nc2ccccc21 | 6.42 | – |
| O=C(O)Cn1c(SCc2cc(Cl)ccc2Cl)nc2ccccc21 | 6.33 | – |
| COc1ccc(C)cc1CSc1nc2ccccc2n1CC(=O)O | 5.92 | – |
| COc1ccc(Cl)cc1CSc1nc2ccccc2n1CC(=O)O | 6.13 | – |
| COc1ccc(OC)c(CSc2nc3ccccc3n2CC(=O)O)c1 | 5.80 | – |
| COC(=O)c1ccc(OC)c(CSc2nc3ccccc3n2CC(=O)O)c1 | 7.54 | – |
| COC(=O)c1cccc(CSc2nc3ccccc3n2CC(=O)O)c1Br | 5.54 | – |
| COC(=O)c1cc(CSc2nc3ccccc3n2CC(=O)O)ccc1Br | 6.01 | – |
| COC(=O)c1cc(Br)cc(CSc2nc3ccccc3n2CC(=O)O)c1 | 6.48 | – |
| COC(=O)c1ccc(Br)c(CSc2nc3ccccc3n2CC(=O)O)c1 | 7.35 | – |
| COc1ccc(C(=O)OC(C)C)cc1CSc1nc2ccccc2n1CC(=O)O | 6.82 | – |

| Structure (SMILES) | pIC50 [1] | other results |
| --- | --- | --- |
| CC(=O)c1cccc(CSc2nc3ccccc3n2CC(=O)O)c1 | 6.64 | – |
| COc1ccc(C(C)=O)cc1CSc1nc2c(F)cccc2n1CC(=O)O | 8.30 | pIC50 [2]: 8.00 |
| COc1ccc(C(C)=O)cc1CSc1nc2ccc(F)cc2n1CC(=O)O | 7.35 | pIC50 [2]: 7.05 |
| COc1ccc(C(C)=O)cc1CSc1nc2cc([N+](=O)[O-])ccc2n1CC(=O)O | 8.70 | pIC50 [2]: 8.52 |
| COc1ccc(C(C)=O)cc1CSc1nc2cc(C(F)(F)F)ccc2n1CC(=O)O | 8.52 | pIC50 [2]: 8.30 |
| COc1ccc(C(C)=O)cc1CSc1nc2cc(S(C)(=O)=O)ccc2n1CC(=O)O | 7.39 | pIC50 [2]: 7.30 |
| COc1ccc(C(C)=O)cc1CSc1nc2cc(C(C)=O)ccc2n1CC(=O)O | 7.48 | pIC50 [2]: 7.20 |
| COc1ccc(C(C)=O)cc1CSc1nc2cc(C=O)ccc2n1CC(=O)O | 8.40 | pIC50 [2]: 8.05 |
| CCOc1ccc(C(C)=O)cc1CSc1nc2cc(F)ccc2n1CC(=O)O | 8.40 | pIC50 [2]: 8.30 |
| CCCOc1ccc(C(C)=O)cc1CSc1nc2cc(F)ccc2n1CC(=O)O | 8.30 | pIC50 [2]: 8.05 |
| CCCCOc1ccc(C(C)=O)cc1CSc1nc2cc(F)ccc2n1CC(=O)O | 8.05 | pIC50 [2]: 7.92 |
| COc1ccc(C(=O)c2ccccc2)cc1CSc1nc2cc(F)ccc2n1CC(=O)O | 8.77 | pIC50 [2]: 8.40 |
| CCNC(=O)c1ccc(OC)c(CSc2nc3cc(F)ccc3n2CC(=O)O)c1 | 7.80 | pIC50 [2]: 7.82 |
| COc1ccc(C(=O)NCc2ccccc2)cc1CSc1nc2cc(F)ccc2n1CC(=O)O | 7.23 | pIC50 [2]: 7.03 |
| CCN(CC)C(=O)c1ccc(OC)c(CSc2nc3cc(F)ccc3n2CC(=O)O)c1 | 7.14 | pIC50 [2]: 6.89 |
| CCN(Cc1ccccc1)C(=O)c1ccc(OC)c(CSc2nc3cc(F)ccc3n2CC(=O)O)c1 | 6.31 | pIC50 [2]: 6.14 |
| COc1ccc(C(=O)N2CCOCC2)cc1CSc1nc2cc(F)ccc2n1CC(=O)O | 6.97 | pIC50 [2]: 7.04 |
| COc1ccc(C(=O)N2CCc3ccccc32)cc1CSc1nc2cc(F)ccc2n1CC(=O)O | 8.52 | pIC50 [3]: 8.10; pIC50 [4]: < 5.00; logD [5]: 0.3; solubility [6]: 158 µg/mL (≈ 321 µM); solubility [7]: 812 µg/mL (≈ 1650 µM); solubility [8]: 789 µg/mL (≈ 1610 µM); remaining at 1 h [9]: 100%; remaining at 4 h [10]: 100%; remaining at 4 h [11]: 93%; microsomal CLint [12]: 91 µL/min/mg; microsomal CLint [13]: 2 µL/min/mg; hepatocyte CLint [14]: 12 µL/min/1e6 cells; pIC50 (Cytochrome P450 2D6): < 4.30; pIC50 (Cytochrome P450 3A4 [15]): 5.30; pIC50 (Cytochrome P450 3A4 [16]): 4.89; pIC50 (Cytochrome P450 2C9): 4.55 |
| O=C(O)Cn1c(SCCc2ccccc2)nc2ccccc21 | 6.06 | – |
| COc1ccc(C(C)O)cc1CSc1nc2ccccc2n1CC(=O)O (racemic) | 5.66 | – |
| CC(=O)Oc1ccccc1C(=O)O [ASPIRIN] | – | Vd [17]: 1 L/kg |
| CC(=O)CC(c1ccccc1)c1c(O)c2ccccc2oc1=O (centres undefined) [WARFARIN] | – | Vd [17]: 1 L/kg |
